Reference: ChEMBL document CHEMBL3797186, “Single Residue Substitutions That Confer Voltage-Gated Sodium Ion Channel Subtype Selectivity in the NaV1.7 Inhibitory Peptide GpTx-1” (J Med Chem, 2016)
Positions of bridges follow the written chain, without caps; N, C: chain ends. Non-standard residues stand in square brackets, D forms with d. Residues, ends and D or L forms follow the SMILES beside them. Ala(indol-2-yl) = N[C@@H](Cc1cc2ccccc2[nH]1)C(=O)O; 1Nal = N[C@@H](Cc1cccc2ccccc12)C(=O)O

Experiments:
Type in all cases: cell-based
[1] = target: T1, Sodium channel protein type 9 subunit alpha (Homo sapiens, UniProt Q15858); assay: Inhibition of human Nav1.7 expressed in HEK293 cells assessed as inward peak current by ion-works quattro patch clamp electrophysiology method
[2] = target: T2, Sodium channel protein type 5 subunit alpha (Homo sapiens, UniProt Q14524); assay: Inhibition of human Nav1.5 expressed in HEK293 cells assessed as inward peak current by ion-works quattro patch clamp electrophysiology method
Outline: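 Stable HEK293 line expressing human NaV1.5, recorded by population patch clamp on the IonWorks Quattro.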

[3] = target: T1, Sodium channel protein type 9 subunit alpha; assay: Inhibition of human Nav1.7 expressed in HEK293 cells by whole cell patch clamp electrophysiology method
[4] = target: T2, Sodium channel protein type 5 subunit alpha; assay: Inhibition of human Nav1.5 expressed in HEK293 cells by whole cell patch clamp electrophysiology method
Outline: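 Stable HEK293 line expressing human NaV1.5, recorded on the PatchXpress 7000A. Percent inhibition versus concentration was pooled from at least 10 cells, with two to three points per concentration. The pooled set was fitted with a four-parameter Hill equation to give a single IC50 curve.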

T1 sequence (Q15858 whole entry): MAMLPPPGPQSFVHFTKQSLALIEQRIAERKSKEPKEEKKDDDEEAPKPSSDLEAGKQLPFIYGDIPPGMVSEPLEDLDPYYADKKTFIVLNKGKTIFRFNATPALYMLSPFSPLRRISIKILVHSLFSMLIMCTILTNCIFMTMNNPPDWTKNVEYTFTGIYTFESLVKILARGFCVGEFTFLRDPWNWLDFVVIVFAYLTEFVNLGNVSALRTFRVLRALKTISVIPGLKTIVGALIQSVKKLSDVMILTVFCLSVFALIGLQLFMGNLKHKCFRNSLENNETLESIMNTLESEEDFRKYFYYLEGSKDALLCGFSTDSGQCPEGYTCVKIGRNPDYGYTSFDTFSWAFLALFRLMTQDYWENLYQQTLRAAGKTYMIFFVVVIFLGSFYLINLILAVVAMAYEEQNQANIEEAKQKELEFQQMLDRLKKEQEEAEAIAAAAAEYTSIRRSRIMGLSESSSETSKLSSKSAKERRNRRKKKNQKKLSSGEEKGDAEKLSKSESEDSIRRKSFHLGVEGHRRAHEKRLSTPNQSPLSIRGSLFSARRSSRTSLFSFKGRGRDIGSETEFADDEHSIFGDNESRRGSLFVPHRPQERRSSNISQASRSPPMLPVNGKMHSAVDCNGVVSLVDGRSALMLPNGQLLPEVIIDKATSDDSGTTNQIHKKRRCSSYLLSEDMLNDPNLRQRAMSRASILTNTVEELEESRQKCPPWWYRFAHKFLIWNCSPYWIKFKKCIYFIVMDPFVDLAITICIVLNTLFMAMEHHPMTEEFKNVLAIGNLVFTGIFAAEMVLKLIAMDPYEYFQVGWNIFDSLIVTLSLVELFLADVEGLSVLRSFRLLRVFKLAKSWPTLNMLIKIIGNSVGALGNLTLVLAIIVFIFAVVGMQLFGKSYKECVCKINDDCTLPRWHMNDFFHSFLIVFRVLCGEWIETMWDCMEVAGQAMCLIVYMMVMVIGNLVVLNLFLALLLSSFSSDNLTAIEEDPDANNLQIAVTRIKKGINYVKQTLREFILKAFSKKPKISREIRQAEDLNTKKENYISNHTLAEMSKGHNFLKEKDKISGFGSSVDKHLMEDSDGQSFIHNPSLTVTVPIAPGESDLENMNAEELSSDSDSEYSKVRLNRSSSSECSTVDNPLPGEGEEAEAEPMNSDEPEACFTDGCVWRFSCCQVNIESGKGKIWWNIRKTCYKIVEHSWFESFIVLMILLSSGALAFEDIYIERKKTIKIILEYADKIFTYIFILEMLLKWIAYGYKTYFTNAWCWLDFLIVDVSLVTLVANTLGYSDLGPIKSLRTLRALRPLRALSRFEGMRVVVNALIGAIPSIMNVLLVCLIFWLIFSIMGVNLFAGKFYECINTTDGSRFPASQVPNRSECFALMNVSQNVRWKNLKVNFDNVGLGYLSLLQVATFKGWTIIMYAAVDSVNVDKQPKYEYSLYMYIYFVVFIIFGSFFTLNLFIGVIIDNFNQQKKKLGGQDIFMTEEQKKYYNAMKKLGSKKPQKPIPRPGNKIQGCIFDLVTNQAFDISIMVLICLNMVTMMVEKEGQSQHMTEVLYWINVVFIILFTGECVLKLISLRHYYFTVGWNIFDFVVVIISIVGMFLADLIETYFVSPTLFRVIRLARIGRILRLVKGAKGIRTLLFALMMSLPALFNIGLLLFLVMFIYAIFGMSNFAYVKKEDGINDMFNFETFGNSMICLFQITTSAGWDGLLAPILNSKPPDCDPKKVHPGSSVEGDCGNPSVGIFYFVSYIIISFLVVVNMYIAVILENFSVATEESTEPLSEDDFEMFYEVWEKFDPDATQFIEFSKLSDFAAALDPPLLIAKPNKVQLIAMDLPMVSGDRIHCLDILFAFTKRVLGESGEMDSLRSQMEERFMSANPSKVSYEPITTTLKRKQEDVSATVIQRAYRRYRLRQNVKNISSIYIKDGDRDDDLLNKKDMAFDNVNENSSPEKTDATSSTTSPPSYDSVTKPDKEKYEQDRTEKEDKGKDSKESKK
T2 sequence (Q14524 whole entry): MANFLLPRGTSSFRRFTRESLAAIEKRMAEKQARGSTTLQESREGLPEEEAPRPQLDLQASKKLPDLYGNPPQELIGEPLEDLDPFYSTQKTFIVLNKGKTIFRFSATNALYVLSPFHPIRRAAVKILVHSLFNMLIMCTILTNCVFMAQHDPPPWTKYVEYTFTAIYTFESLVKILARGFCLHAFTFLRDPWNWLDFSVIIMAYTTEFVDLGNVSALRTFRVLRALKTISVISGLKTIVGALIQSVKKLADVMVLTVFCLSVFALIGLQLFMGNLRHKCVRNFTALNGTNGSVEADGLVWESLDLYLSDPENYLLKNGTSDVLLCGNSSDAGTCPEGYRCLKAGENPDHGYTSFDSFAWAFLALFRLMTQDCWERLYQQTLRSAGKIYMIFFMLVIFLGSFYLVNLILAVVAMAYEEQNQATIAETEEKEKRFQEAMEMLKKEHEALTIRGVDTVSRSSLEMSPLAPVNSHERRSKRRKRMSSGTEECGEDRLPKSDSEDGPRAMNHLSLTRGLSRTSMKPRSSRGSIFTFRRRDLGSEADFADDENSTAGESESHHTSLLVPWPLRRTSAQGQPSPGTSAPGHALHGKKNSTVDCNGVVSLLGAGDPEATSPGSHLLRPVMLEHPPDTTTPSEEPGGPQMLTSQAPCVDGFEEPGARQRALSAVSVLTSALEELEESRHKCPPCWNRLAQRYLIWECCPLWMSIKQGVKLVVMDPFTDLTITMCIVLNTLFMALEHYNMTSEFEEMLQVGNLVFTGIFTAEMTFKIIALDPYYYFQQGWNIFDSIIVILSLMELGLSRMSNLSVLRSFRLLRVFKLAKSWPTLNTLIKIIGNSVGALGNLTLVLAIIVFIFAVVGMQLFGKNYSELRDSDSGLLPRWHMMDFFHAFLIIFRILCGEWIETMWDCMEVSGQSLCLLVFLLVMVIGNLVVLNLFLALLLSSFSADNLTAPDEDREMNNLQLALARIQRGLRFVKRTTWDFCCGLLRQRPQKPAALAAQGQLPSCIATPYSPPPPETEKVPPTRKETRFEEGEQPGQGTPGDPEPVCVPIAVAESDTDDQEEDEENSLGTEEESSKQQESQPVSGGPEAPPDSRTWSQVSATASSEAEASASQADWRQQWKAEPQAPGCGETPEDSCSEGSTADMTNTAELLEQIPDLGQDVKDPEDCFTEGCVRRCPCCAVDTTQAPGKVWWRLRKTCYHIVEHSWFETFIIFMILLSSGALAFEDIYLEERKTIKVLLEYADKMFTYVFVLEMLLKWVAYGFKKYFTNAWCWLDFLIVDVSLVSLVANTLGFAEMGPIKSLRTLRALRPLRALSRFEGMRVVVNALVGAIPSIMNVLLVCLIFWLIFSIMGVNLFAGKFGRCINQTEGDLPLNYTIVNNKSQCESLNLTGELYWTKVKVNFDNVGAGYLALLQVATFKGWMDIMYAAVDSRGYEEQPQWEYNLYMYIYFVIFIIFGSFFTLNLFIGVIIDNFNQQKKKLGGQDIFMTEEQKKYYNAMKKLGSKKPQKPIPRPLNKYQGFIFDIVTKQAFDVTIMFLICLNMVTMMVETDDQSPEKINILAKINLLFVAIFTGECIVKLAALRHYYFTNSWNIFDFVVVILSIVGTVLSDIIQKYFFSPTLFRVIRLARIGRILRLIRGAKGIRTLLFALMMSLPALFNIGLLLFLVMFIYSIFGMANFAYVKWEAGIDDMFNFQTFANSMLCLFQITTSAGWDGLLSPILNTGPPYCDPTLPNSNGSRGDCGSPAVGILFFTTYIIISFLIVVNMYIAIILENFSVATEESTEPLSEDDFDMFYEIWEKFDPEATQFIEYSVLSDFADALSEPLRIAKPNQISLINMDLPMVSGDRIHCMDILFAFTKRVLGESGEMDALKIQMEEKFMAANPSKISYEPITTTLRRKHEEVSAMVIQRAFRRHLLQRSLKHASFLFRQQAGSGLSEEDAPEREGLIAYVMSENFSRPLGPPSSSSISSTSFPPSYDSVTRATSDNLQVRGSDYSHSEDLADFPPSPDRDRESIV

Which IC50 [1] does the source give for CC[C@H](C)[C@@H]1NC(=O)[C@@H]2CSSC[C@@H]3NC(=O)[C@H](C(C)C)NC(=O)[C@H](CC(C)C)NC(=O)[C@H](CC(N)=O)NC(=O)[C@@H]4CCCN4C(=O)[C@H](Cc4cc5ccccc5[nH]4)NC(=O)[C@H](CSSC[C@H](NC(=O)[C@@H](N)CC(=O)O)C(=O)N[C@@H](CC(C)C)C(=O)NCC(=O)N[C@@H](Cc4ccccc4)C(=O)N[C@@H](CCSC)C(=O)N[C@@H](CCCNC(=N)N)C(=O)N[C@@H](CCCCN)C(=O)N2)NC(=O)[C@H](CSSC[C@@H](C(=O)N[C@@H](CCCCN)C(=O)N[C@@H](Cc2ccc(O)cc2)C(=O)N[C@H](C(=O)N[C@@H](Cc2ccccc2)C(N)=O)C(C)C)NC(=O)[C@H](Cc2c[nH]c4ccccc24)NC(=O)[C@H](CCCCN)NC(=O)[C@H](Cc2cnc[nH]2)NC(=O)[C@H]([C@@H](C)O)NC(=O)[C@H](CCCNC(=N)N)NC(=O)[C@H](CO)NC3=O)NC(=O)[C@H](CCCCN)NC(=O)[C@H](CC(=O)O)NC(=O)[C@H](CC(N)=O)NC(=O)[C@H](CC(=O)O)NC(=O)[C@@H]2CCCN2C1=O (H-DCLGFMRKCIPDNDKCC[Ala(indol-2-yl)]PNLVCSRTHKWCKYVF-NH2; disulfide 2-17, 9-23, 16-30) here?
Its IC50 is 180 nM.

What about the IC50 [2] of the same compound?
Its IC50 is over 5000 nM.

What about the IC50 [3] of the same compound?
Its IC50 is 18 nM.

What about the IC50 [4] of the same compound?
Its IC50 is over 10000 nM.

With CC[C@H](C)[C@@H]1NC(=O)[C@@H]2CSSC[C@@H]3NC(=O)[C@H](C(C)C)NC(=O)[C@H](CC(C)C)NC(=O)[C@H](CC(N)=O)NC(=O)[C@@H]4CCCN4C(=O)[C@H](CCCNC(=N)N)NC(=O)[C@H](CSSC[C@H](NC(=O)[C@@H](N)CC(=O)O)C(=O)N[C@@H](CC(C)C)C(=O)NCC(=O)N[C@@H](Cc4ccccc4)C(=O)N[C@@H](CCSC)C(=O)N[C@@H](CCCNC(=N)N)C(=O)N[C@@H](CCCCN)C(=O)N2)NC(=O)[C@H](CSSC[C@@H](C(=O)N[C@@H](CCCCN)C(=O)N[C@@H](Cc2ccc(O)cc2)C(=O)N[C@H](C(=O)N[C@@H](Cc2cccc4ccccc24)C(N)=O)C(C)C)NC(=O)[C@H](Cc2c[nH]c4ccccc24)NC(=O)[C@H](CCCCN)NC(=O)[C@H](Cc2cnc[nH]2)NC(=O)[C@H]([C@@H](C)O)NC(=O)[C@H](CCCNC(=N)N)NC(=O)[C@H](CO)NC3=O)NC(=O)[C@H](CCCCN)NC(=O)[C@H](CC(=O)O)NC(=O)[C@H](CC(N)=O)NC(=O)[C@H](CC(=O)O)NC(=O)[C@@H]2CCCN2C1=O (H-DCLGFMRKCIPDNDKCCRPNLVCSRTHKWCKYV[1Nal]-NH2; disulfide 2-17, 9-23, 16-30) as the compound, how does the IC50 [1] read?
The IC50 was 40 nM.

What about the IC50 [2] of the same compound?
The IC50 was over 5000 nM.

What about the IC50 [3] of the same compound?
The IC50 was 5 nM.

What about the IC50 [4] of the same compound?
Its IC50 is 1800 nM.

What does the source list for CSCC[C@@H]1NC(=O)[C@H](Cc2ccccc2)NC(=O)CNC(=O)[C@H](CC(C)C)NC(=O)[C@@H](NC(=O)[C@@H](N)CC(=O)O)CSSC[C@@H]2NC(=O)[C@@H]3CSSC[C@@H](C(=O)N[C@@H](CCCCN)C(=O)N[C@@H](Cc4ccc(O)cc4)C(=O)N[C@H](C(=O)N[C@@H](Cc4ccccc4)C(N)=O)C(C)C)NC(=O)[C@H](Cc4c[nH]c5ccccc45)NC(=O)[C@H](CCCCN)NC(=O)[C@H](Cc4cnc[nH]4)NC(=O)[C@H]([C@@H](C)O)NC(=O)[C@H](CCCNC(=N)N)NC(=O)[C@H](CO)NC(=O)[C@H](CSSC[C@H](NC(=O)[C@H](CCCCN)NC(=O)[C@H](CCCNC(=N)N)NC1=O)C(=O)N[C@@H](CC(N)=O)C(=O)N1CCC[C@H]1C(=O)N[C@@H](CC(=O)O)C(=O)N[C@@H](CC(N)=O)C(=O)N[C@@H](CC(=O)O)C(=O)N[C@@H](CCCCN)C(=O)N3)NC(=O)[C@H](C(C)C)NC(=O)[C@H](CC(C)C)NC(=O)[C@H](CC(N)=O)NC(=O)[C@@H]1CCCN1C(=O)[C@H](CCCNC(=N)N)NC2=O (H-DCLGFMRKCNPDNDKCCRPNLVCSRTHKWCKYVF-NH2; disulfide 2-17, 9-23, 16-30)?
IC50 [1]: 330 nM; IC50 [2]: > 5000 nM; IC50 [3]: 1.9 nM; IC50 [4]: > 10000 nM

How did the IC50 [1] turn out when CC[C@H](C)[C@@H]1NC(=O)[C@@H]2CSSC[C@@H]3NC(=O)[C@H](C(C)C)NC(=O)[C@H](CC(C)C)NC(=O)[C@H](CC(N)=O)NC(=O)[C@@H]4CCCN4C(=O)[C@H](CCCCN)NC(=O)[C@H](CSSC[C@H](NC(=O)[C@@H](N)CC(=O)O)C(=O)N[C@@H](CC(C)C)C(=O)NCC(=O)N[C@@H](Cc4ccccc4)C(=O)N[C@@H](CCSC)C(=O)N[C@@H](CCCNC(=N)N)C(=O)N[C@@H](CCCCN)C(=O)N2)NC(=O)[C@H](CSSC[C@@H](C(=O)N[C@@H](CCCCN)C(=O)N[C@@H](Cc2ccc(O)cc2)C(=O)N[C@H](C(=O)N[C@@H](Cc2ccccc2)C(N)=O)C(C)C)NC(=O)[C@H](Cc2c[nH]c4ccccc24)NC(=O)[C@H](CCCCN)NC(=O)[C@H](Cc2cnc[nH]2)NC(=O)[C@H]([C@@H](C)O)NC(=O)[C@H](CCCNC(=N)N)NC(=O)[C@H](CO)NC3=O)NC(=O)[C@H](CCCCN)NC(=O)[C@H](CC(=O)O)NC(=O)[C@H](CC(N)=O)NC(=O)[C@H](CC(=O)O)NC(=O)[C@@H]2CCCN2C1=O (H-DCLGFMRKCIPDNDKCCKPNLVCSRTHKWCKYVF-NH2; disulfide 2-17, 9-23, 16-30) was run?
Its IC50 is 360 nM.

And the IC50 [2]?
The IC50 was over 5000 nM.

And the IC50 [3]?
Its IC50 is 1.6 nM.

And the IC50 [4]?
Its IC50 is 15900 nM.

How did the IC50 [2] turn out when CSCC[C@@H]1NC(=O)[C@H](Cc2ccccc2)NC(=O)CNC(=O)[C@H](CC(C)C)NC(=O)[C@@H](NC(=O)[C@@H](N)CC(=O)O)CSSC[C@@H]2NC(=O)[C@@H]3CSSC[C@@H](C(=O)N[C@@H](CCCCN)C(=O)N[C@@H](Cc4ccc(O)cc4)C(=O)N[C@H](C(=O)N[C@@H](Cc4ccccc4)C(N)=O)C(C)C)NC(=O)[C@H](Cc4c[nH]c5ccccc45)NC(=O)[C@H](CCCCN)NC(=O)[C@H](Cc4cnc[nH]4)NC(=O)[C@H]([C@@H](C)O)NC(=O)[C@H](CCCNC(=N)N)NC(=O)[C@H](CO)NC(=O)[C@H](CSSC[C@H](NC(=O)[C@H](CCCCN)NC(=O)[C@H](CCCNC(=N)N)NC1=O)C(=O)N[C@@H](CCC(=O)O)C(=O)N1CCC[C@H]1C(=O)N[C@@H](CC(=O)O)C(=O)N[C@@H](CC(N)=O)C(=O)N[C@@H](CC(=O)O)C(=O)N[C@@H](CCCCN)C(=O)N3)NC(=O)[C@H](C(C)C)NC(=O)[C@H](CC(C)C)NC(=O)[C@H](CC(N)=O)NC(=O)[C@@H]1CCCN1C(=O)[C@H](CCCNC(=N)N)NC2=O (H-DCLGFMRKCEPDNDKCCRPNLVCSRTHKWCKYVF-NH2; disulfide 2-17, 9-23, 16-30) was run?
Its IC50 is over 5000 nM.

What about the IC50 [3] of the same compound?
Its IC50 is 2.1 nM.

And the IC50 [4]?
The IC50 was over 10000 nM.

How did the IC50 [2] turn out when CC[C@H](C)[C@@H]1NC(=O)[C@@H]2CSSC[C@@H]3NC(=O)[C@H](C(C)C)NC(=O)[C@H](CC(C)C)NC(=O)[C@H](CC(N)=O)NC(=O)[C@@H]4CCCN4C(=O)[C@H](CCC(=O)O)NC(=O)[C@H](CSSC[C@H](NC(=O)[C@@H](N)CC(=O)O)C(=O)N[C@@H](CC(C)C)C(=O)NCC(=O)N[C@@H](Cc4ccccc4)C(=O)N[C@@H](CCSC)C(=O)N[C@@H](CCCNC(=N)N)C(=O)N[C@@H](CCCCN)C(=O)N2)NC(=O)[C@H](CSSC[C@@H](C(=O)N[C@@H](CCCCN)C(=O)N[C@@H](Cc2ccc(O)cc2)C(=O)N[C@H](C(=O)N[C@@H](Cc2ccccc2)C(N)=O)C(C)C)NC(=O)[C@H](Cc2c[nH]c4ccccc24)NC(=O)[C@H](CCCCN)NC(=O)[C@H](Cc2cnc[nH]2)NC(=O)[C@H]([C@@H](C)O)NC(=O)[C@H](CCCNC(=N)N)NC(=O)[C@H](CO)NC3=O)NC(=O)[C@H](CCCCN)NC(=O)[C@H](CC(=O)O)NC(=O)[C@H](CC(N)=O)NC(=O)[C@H](CC(=O)O)NC(=O)[C@@H]2CCCN2C1=O (H-DCLGFMRKCIPDNDKCCEPNLVCSRTHKWCKYVF-NH2; disulfide 2-17, 9-23, 16-30) was run?
Its IC50 is over 5000 nM.

What about the IC50 [3] of the same compound?
Its IC50 is 17 nM.

What about the IC50 [4] of the same compound?
Its IC50 is over 10000 nM.
